# A selection: hits, their analogues and other compounds. The true share with any hit is near 1.8%.
# DDE Tn7 FP inh – disrupts Tn7 cyclic peptide binding to fibrin D-Dimer-E complex; FP displacement of FITC-Tn7 peptide from fibrin DD(E); 0% = median of compound wells per plate; inhibition, % at 8.3 µM; 0.13% of 370,000 active;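 active means inhibition above the mean of compounds falling within the control limits plus 3 SD of them, cut at about 14% in these data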;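 further: 0% = plate median of compound wells and 100% = 10 µM Aha-Tn7 peptide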
#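 Assay system: human fibrin DD(E) protein / Input: 2 µM fibrin DD(E) / Benchmarks: high control of 10 µM Aha-Tn7 peptide / Measured by: fluorescence polarization of the labelled Tn7 tracer / Medium: Tris buffer with calcium and detergent, pH 7.8 / Timing: 10 min compound pre-incubation, 3 h probe incubation at room temperature / Repeats: one replicate per compound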
# HTRA1 inhibitor – HTRA1 (human) protease inhibition; AID 504803; recombinant HTRA1, FP-rhodamine activity-based probe, fluorescence polarization; 0.5% of 340,000 active; Q92743; inhibition, % at 5.96 µM; in the data active means inhibition above about 36%;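 further: 0% = enzyme with DMSO and 100% = wells lacking enzyme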
# mABHD4 FP – ABHD4 (mouse) inhibition, primary FP screen | Q8VD66 | purified mABHD4, FP-Rh probe fluorescence polarization | inhibition, % at 8.92 µM | 0.54% of 370,000 active | AID 720543;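 active means inhibition exceeding the mean over every tested compound plus 3 SD, cut at about 30% in these data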;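 further: 0% = plate median of compound wells and 100% = S159A mutant with DMSO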
#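 Assay system: mouse ABHD4 enzyme, wild type / Also added: fluorescent activity-based probe FP-Rh / Doses: single nominal dose of 8.92 µM, 0.89% DMSO final / Timing: 45 min compound pre-incubation plus 60 min probe step, 25 °C / Signal: FP readout, ex 525 nm / em 598 nm / Control set: S159A mutant/DMSO as 100%, compound-well median as 0%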
# TCR-CD3 inh – inhibitors of human TCR-CD3 interaction; TAMRA-labeled TCR probe fluorescence, biochemical; inhibition, % at 9.4 µM; 0.37% of 360,000 active; AID 651800; in the data active means inhibition above about 19%;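 further: recombinant mutant TCR 2C K166C tagged with TAMRA read by polarization; 0% = receptor in buffer alone and 100% = receptor with positive control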
# SIAE inh – inhibitors of human sialic acid acetylesterase SIAE; Q9HAT2; AID 1053197; 0.69% of 370,000 active; inhibition, % at 9.66 µM; SIAE FP-Rh probe binding, fluorescence polarization;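 active means inhibition above a cutoff: mean of compounds within the control limits plus 3 SD of those, cut at about 17% in these data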;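 further: 0% = plate median of compound wells and 100% = probe without SIAE protein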
# Target sequence (Q9HAT2 whole entry, looked up): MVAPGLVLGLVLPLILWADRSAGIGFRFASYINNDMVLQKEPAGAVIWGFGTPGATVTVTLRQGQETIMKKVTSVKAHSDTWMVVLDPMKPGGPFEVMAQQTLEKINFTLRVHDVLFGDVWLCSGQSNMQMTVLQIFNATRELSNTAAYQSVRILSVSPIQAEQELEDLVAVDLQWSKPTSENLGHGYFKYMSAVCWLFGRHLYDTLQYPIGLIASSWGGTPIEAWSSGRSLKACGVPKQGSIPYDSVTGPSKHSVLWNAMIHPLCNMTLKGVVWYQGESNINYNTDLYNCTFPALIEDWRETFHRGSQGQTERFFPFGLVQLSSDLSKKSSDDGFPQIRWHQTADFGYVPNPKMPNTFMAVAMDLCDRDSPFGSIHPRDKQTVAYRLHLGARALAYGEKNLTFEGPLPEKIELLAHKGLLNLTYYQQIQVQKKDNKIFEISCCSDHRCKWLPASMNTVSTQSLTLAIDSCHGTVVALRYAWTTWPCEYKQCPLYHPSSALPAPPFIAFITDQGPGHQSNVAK
# DDE Tn6 FP inh – disrupts Tn6 cyclic peptide binding to fibrin D-Dimer-E complex; P02675; Fibrin DD(E) TRITC-Tn6 fluorescence polarization displacement; inhibition, % at 8.3 µM; 0.21% of 370,000 active; AID 720509;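 active means inhibition above a per-campaign cutoff: mean of compounds within control limits plus 3 SD, cut at about 15% in these data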;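 further: 0% = median of all compound wells on the plate and 100% = blocking peptide control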
# DDE Tn6 FP ctr – counter-screen for inhibitors of Tn6 peptide binding to fibrin DD(E); 2% of 680 active; inhibition, % at 8.3 µM; TRITC-Tn6 fluorescence polarization displacement; 0% = median of compound wells, not DMSO; shares compounds with DDE Tn6 FP inh;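 active means inhibition above the mean of test compounds lying between the control limits plus 3 SD of those, cut at about 14% in these data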;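 further: 0% = median of compound wells and 100% = wells with Aha-Tn7 blocking peptide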
# Tn6 DDE conf – DD(E)-Tn6 binding inhibition, FP confirmation. 10% of 680 active. inhibition, % at 8.3 µM. FP displacement of TRITC-Tn6 peptide from DD(E); 0% = per-plate median of test wells. shares compounds with DDE Tn6 FP inh;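 active means inhibition above the mean of compounds lying within the control limits plus 3 SD, cut at about 16% in these data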;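 further: 100% = high control wells holding a competing inhibitor peptide at 10 µM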
# Active calls of the source: *; · = no result shown.
SMILES,DDE Tn7 FP inh,HTRA1 inhibitor,mABHD4 FP,TCR-CD3 inh,SIAE inh,DDE Tn6 FP inh,DDE Tn6 FP ctr,Tn6 DDE conf
COc1ccc(CNc2ncnc3cc(Cl)ccc23)cc1OC,2.8,-4.7,2.3,5.2,-3.1,15.8*,-9.3,-5.9
CC(=O)C1=C(C)Nc2ncnn2C1c1ccccc1OCc1ccccc1 (stereo not drawn),6.0,0.9,-5.4,0.6,-1.2,18.4*,2.8,2.2
CCCCc1cc(=O)oc2c(CN3CCN(C)CC3)c(O)ccc12,-9.0,-2.5,2.0,-4.3,-0.4,-1.7,·,·
O=C(N[C@@H](Cc1ccccc1)C(=O)OCC(=O)N1CCOCC1)c1cccs1,-0.7,0.9,2.6,-0.4,-1.6,17.8*,3.0,-5.3
C=CCn1c(-c2ccc(F)cc2)n[nH]c1=S,-2.5,-10.3,-2.8,5.4,-1.7,15.9*,-1.8,-21.3
C/C(=N\N=c1/sc2ccccc2n1C)c1ccccn1,3.5,-1.8,-4.2,-2.4,-1.9,-3.6,·,·
Cc1ccc2c(c1)c1c3n2CCCNC3CCC1 (stereo not drawn),-2.4,12.7,1.4,1.8,10.0,-2.0,·,·
COP1(=O)CCOCC[C@H](CC(C)C)NC(=O)[C@H](CC(C)C)N1 (stereo partly drawn),8.1,·,-0.2,·,2.5,4.5,·,·
CC1CCCN(C2=C(NS(=O)(=O)c3ccc(Br)cc3)C(=O)c3ccccc3C2=O)C1 (stereo not drawn),3.9,4.8,1.1,-7.4,14.0,3.9,·,·
CCCCc1cc(=O)oc2c(CN(C)C)c(O)ccc12,2.0,9.6,18.4,-0.9,-2.1,16.3*,-1.9,-1.4
CC(=O)c1cc(-c2ccccc2)c(=O)n2c1CCC2,6.9,·,3.0,·,0.3,-4.7,·,·
Cc1c(Cc2ccccc2)c(=O)oc2cc(OCC(=O)N3CCC(C(N)=O)CC3)ccc12,5.3,-1.4,-2.8,1.7,-5.2,17.7*,1.0,1.7
Cc1ccc(NC(=O)C2CCN(c3nnc(-n4cccc4)s3)CC2)c(C)c1,6.0,·,5.2,·,5.1,-5.2,·,·
CCN(CC)S(=O)(=O)c1cccc(-c2nnc(SCC(N)=O)n2C)c1,4.8,3.6,-3.6,2.3,-4.4,-1.6,·,·
CC(C)C(=O)NC(c1ccco1)c1ccc2cccnc2c1O (stereo not drawn),1.4,20.2,8.8,-3.8,12.2,-9.3,·,·
COc1cccc(NC(=O)c2ccccc2N2C(=O)C3C4C=CC(C4)C3C2=O)c1 (stereo not drawn),2.5,-5.7,3.4,-1.1,10.3,15.8*,-2.4,-4.4
O=C(CNSc1ccc([N+](=O)[O-])cc1[N+](=O)[O-])OCc1ccccc1,0.1,·,4.9,5.3,16.1,2.1,·,·
O=C(O)c1cn(-c2ccc(N3CCCC3)c(F)c2)c2c(F)c(F)c(F)cc2c1=O,1.3,1.9,1.3,5.8,-3.6,17.8*,-1.7,-4.0
Cc1ccc2[nH]c(=O)c(-c3noc(C(C)C)n3)cc2c1,-2.4,1.5,5.4,3.1,-0.4,17.2*,-0.8,-5.0
COc1ccc(-n2c(SCC(=O)NC3CCCCCC3)nnc2-c2ccncc2)cc1,1.7,·,10.4,·,2.8,3.8,·,·
COCC(=O)NCc1ccc2c(c1)cc(C)n2C,3.0,-1.8,17.9,14.1,-0.7,20.6*,1.0,0.4
Cc1cc(O)cc(=O)n1-c1cccc(C(F)(F)F)c1,1.0,·,3.9,-2.9,3.7,9.4,·,·
Cc1noc(C)c1S(=O)(=O)N1CCCc2nc(-c3ccc(F)cc3)ccc21,1.5,·,-19.3,-1.4,1.4,0.8,·,·
COc1ccc(OC)c(C(=O)NC(CC(N)=O)c2ccc(NCCN3CCCC3)c([N+](=O)[O-])c2)c1 (stereo not drawn),3.9,7.5,-1.8,-4.6,-0.3,15.8*,4.0,-4.9
CO/N=C(\CCC(=O)O)c1cccs1,5.5,3.9,-7.3,2.5,3.7,16.2*,0.2,-3.8
